Experimental data taken from ChEMBL document CHEMBL1955822, “Camptothecin (CPT) directly binds to human heterogeneous nuclear ribonucleoprotein A1 (hnRNP A1) and inhibits the hnRNP A1/topoisomerase I interaction” (Bioorg Med Chem, 2011).
Calls of active or inactive are those of the source. The rule behind the calls is not given here.

Experiments:
[1] = system: Drosophila melanogaster; assay: Growth inhibition of Drosophila melanogaster expressing Hrb87F mutant KG02089 assessed as reduction in eclosion rate at 25 uM after 15 days; format: functional, organism-based
In short: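 Eggs of Hrb87F KG02089 mutant and CantonS wild-type immersed in 25 µM drug or DMSO in 4% EtOH/5% DMSO vehicle. Adults emerging within 15 days counted. Rate = N(mutant)/N(WT) × 100%. Means ± S.E. of three independent experiments.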

[2] = molecular target: T1, Heterogeneous nuclear ribonucleoprotein A1 (Homo sapiens, UniProt P09651); assay: Binding affinity to human hnRNP A1 expressed in HeLa cells after 16 hrs by avidin-agarose bead pull down assay; format: cell-based
T1 sequence (P09651 whole entry): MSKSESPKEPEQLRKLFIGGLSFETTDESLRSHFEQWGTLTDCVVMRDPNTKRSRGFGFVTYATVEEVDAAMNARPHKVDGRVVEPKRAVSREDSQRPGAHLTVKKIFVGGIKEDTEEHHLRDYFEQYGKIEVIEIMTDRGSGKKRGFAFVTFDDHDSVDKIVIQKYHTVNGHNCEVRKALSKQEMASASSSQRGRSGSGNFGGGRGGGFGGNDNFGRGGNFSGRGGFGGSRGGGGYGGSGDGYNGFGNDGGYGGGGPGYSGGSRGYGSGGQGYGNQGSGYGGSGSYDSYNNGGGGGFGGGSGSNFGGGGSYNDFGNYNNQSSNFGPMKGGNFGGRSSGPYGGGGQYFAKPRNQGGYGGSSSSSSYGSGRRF
In short: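 HeLa cells grown in DMEM/10% FCS, 37 °C, 5% CO2; 10^7 cells lysed 1 min in Tris pH 8.0/NaCl/EDTA/0.5% Triton-X; supernatant precleared on avidin-agarose, then 16 h at 4 °C with biotinylated CPT probe (1 mM stock, 1:10 into lysate) or DMSO; avidin-agarose capture 1 h at 4 °C, PBS washes, SDS-PAGE, anti-hnRNP A1 western blot with chemiluminescence.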

[3] = molecular target: T1, Heterogeneous nuclear ribonucleoprotein A1; assay: Binding affinity to recombinant GST-tagged human hnRNP A1 expressed in Escherichia coli after 16 hrs by avidin-agarose bead pull down assay
In short: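 Lysate of E. coli expressing hnRNP A1-GST made by sonication in Tris pH 8.0/150 mM NaCl/EDTA/PMSF. Precleared on avidin-agarose, then mixed with biotinylated CPT probe (1 mM stock, 1:10) or DMSO for 16 h at 4 °C. Bound material captured 1 h on avidin-agarose, washed five times in PBS, run on 15% SDS-PAGE and immunoblotted for hnRNP A1.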

[4] = molecular target: T1, Heterogeneous nuclear ribonucleoprotein A1; assay: Binding affinity to recombinant GST-tagged human hnRNP A1 expressed in Escherichia coli using QCM biosensor by Scatchard plot analysis
In short: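 Quartz crystal microbalance with GST-affinity-purified hnRNP A1-GST immobilised on gold electrode; cuvette of PBS–10% DMSO at 25 °C; CPT injected at final 12.5–250 nM; frequency change monitored; Langmuir and Scatchard plots; means ± S.E. of three independent experiments.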

[5] = molecular target: T1, Heterogeneous nuclear ribonucleoprotein A1; assay: Inhibition of recombinant GST-tagged human hnRNP A1/his-tagged top1 cap region interaction expressed in Escherichia coli by SPR biosensor analysis
In short: (§1)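 Biacore SPR, CM5 chip with His-tagged top I cap region (215–433) amine-coupled at pH 5, about 10,000 RU. hnRNP A1-GST injected at various concentrations with or without CPT in HBS-EP/5% DMSO, 20 µl/min, 25 °C. Data analysed by Langmuir and Lineweaver-Burk plots under a non-competitive inhibition model.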

[6] = molecular target: T1, Heterogeneous nuclear ribonucleoprotein A1; assay: Noncompetitive inhibition of recombinant GST-tagged human hnRNP A1 binding to recombinant His-tagged top1 cap region by SPR biosensor analysis; in short: as §1
[7] = system: Drosophila melanogaster; assay: Growth inhibition of Drosophila melanogaster expressing Hrb87F mutant KG02089 assessed as reduction in eclosion rate after 15 days; format: functional, organism-based
In short: (§2)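 Drosophila eggs from 20 adults (laid over 24 h) immersed in 250 µl CPT at 0, 5, 12.5, 25 or 50 µM in 4% EtOH/5% DMSO. Adults emerging within 15 days counted. Eclosion rate = N(µM)/N(0 µM) × 100%, compared with wild-type CantonS. Means ± S.E. of three independent experiments.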

[8] = system: Drosophila melanogaster; assay: Growth inhibition of Drosophila melanogaster expressing Hrb87F mutant BG02743 assessed as reduction in eclosion rate after 15 days; format: functional, organism-based; in short: as §2
[9] = system: Drosophila melanogaster; assay: Growth inhibition of 7 day-old Drosophila melanogaster pupa expressing Hrb87F mutant KG02089 at 25 to 50 uM after 15 days; format: functional, organism-based
In short: (§3)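 Drosophila eggs from 20 adults (laid over 24 h) immersed in 250 µl CPT at 0, 5, 12.5, 25 or 50 µM in 4% EtOH/5% DMSO. Development and pupal phenotype followed at 5, 7 and 14 days after dosing. Wild-type CantonS served as reference.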

[10] = system: Drosophila melanogaster; assay: Growth inhibition of 7 day-old Drosophila melanogaster pupa expressing Hrb87F mutant BG02743 at 25 to 50 uM after 15 days; format: functional, organism-based; in short: as §3
[11] = molecular target: T1, Heterogeneous nuclear ribonucleoprotein A1; assay: Inhibition of recombinant GST-tagged human hnRNP A1/his-tagged top1 cap region interaction expressed in expressed in Escherichia coli assessed as pBR322 DNA relaxation after 30 mins by agarose gel electrophoresis
In short: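 Calf thymus topoisomerase I (2 U) incubated with 1 µg supercoiled pBR322 in Tris pH 8/KCl/MgCl2/DTT/spermidine/BSA, with or without 100 µM CPT or 0.5 µM hnRNP A1-GST, for 30 min at 37 °C. Reaction stopped with SDS at 75 °C, then proteinase K digestion. Products run on 1% agarose gel and stained with EtBr.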

For `CC(=O)O[C@H]1C(=O)[C@@]2(C)[C@H]([C@H](OC(=O)c3ccccc3)[C@]3(O)C[C@H](OC(=O)[C@H](O)[C@@H](NC(=O)c4ccccc4)c4ccccc4)C(C)=C1C3(C)C)[C@]1(OC(C)=O)CO[C@@H]1C[C@@H]2O`, the “growth inhibition (GI)” value [1] was “inactive”.

`CC[C@@]1(OC(=O)CCCCCNC(=O)CCCC[C@@H]2SC[C@@H]3NC(=O)N[C@@H]32)C(=O)OCc2c1cc1n(c2=O)Cc2cc3ccccc3nc2-1` was tested, and the Activity [2] was “Active” and the Activity [3] was “Active”.

`CCc1c2c(nc3ccc(OC(=O)N4CCC(N5CCCCC5)CC4)cc13)-c1cc3c(c(=O)n1C2)COC(=O)[C@]3(O)CC` was tested, and the “growth inhibition (GI)” value [1] was “inactive”.

With `COc1cccc2c1C(=O)c1c(O)c3c(c(O)c1C2=O)C[C@@](O)(C(=O)CO)C[C@@H]3O[C@H]1C[C@H](N)[C@H](O)[C@H](C)O1` the “growth inhibition (GI)” value [1] was “inactive”.

`CC[C@@]1(O)C(=O)OCc2c1cc1n(c2=O)Cc2cc3ccccc3nc2-1` [CAMPTOTHECIN] was tested, and the Bmax [4] was 67 pg/mm2, the Kd [4] was 82.7 nM and the inhibition [5] was “Active”. The inhibition [6] was “Active”, the “growth inhibition (GI)” value [7] was “Dose-dependent effect” and the “growth inhibition (GI)” value [8] was “Dose-dependent effect”. The “growth inhibition (GI)” value [9] was “Active”, the “growth inhibition (GI)” value [10] was “Active” and the inhibition [11] was “Active”.

With BLEOMYCIN the “growth inhibition (GI)” value [1] was “inactive”.
